The source of these data is ChEMBL document CHEMBL3872272, “Synthesis and optimization of novel α-phenylglycinamides as selective TRPM8 antagonists” (Bioorg Med Chem, 2017).

The structures appear in SMILES notation.

A short description of series [1]: Tmax in Sprague-Dawley rat at 10 mg/kg, po administered as single dose by LC-MS/MS method. It is filed as ADME, organism-based. The conditions noted are these: in vivo. The essentials: (§1)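 Single oral (10 mg/kg) or intravenous (1 mg/kg) dose in rats, n = 3. Jugular vein blood taken at 2, 15 and 30 min and 1, 2, 4 and 6 h. Plasma concentrations measured by LC-MS/MS.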

Series [2] is described as follows: Plasma concentration in Sprague-Dawley rat model of distension-induced rhythmic bladder contraction at 1 mg/kg, iv measured after 15 mins. It counts as ADME, organism-based.
A short description of series [3]: Volume of distribution at steady state in Sprague-Dawley rat at 1 mg/kg, iv administered as single dose by LC-MS/MS method. It is filed as ADME, organism-based. The settings on record: in vivo, read-out: Vdss. A digest of the protocol: as §1
A short description of series [4]: Bioavailability in Sprague-Dawley rat at 10 mg/kg, po administered as single dose by LC-MS/MS method. It is filed as ADME, organism-based. The conditions noted are these: in vivo. The essentials: as §1
Series [5] is described as follows: Plasma concentration in Sprague-Dawley rat model of distension-induced rhythmic bladder contraction at 10 mg/kg, po measured after 3.5 hrs. It is filed as ADME, organism-based.
Series [6] is described as follows: Cmax in Sprague-Dawley rat at 10 mg/kg, po administered as single dose by LC-MS/MS method. It is filed as ADME, organism-based. Further details: dose 10 mg/kg, route oral. The settings on record: in vivo. The essentials:
as §1

Series [7] can be described thus: Drug metabolism in rat plasma assessed as hydrolyzation of methyl ester to carboxylic acid. It is filed as ADME, cell-free.

Regarding `C[C@H](c1cc(F)cc(F)c1)N(C(=O)c1ccccc1)[C@@H](C(N)=O)c1ccccc1`, the Tmax in series [1] was 50 min. In series [2], this compound came in with a concentration at […] of 1120 nM. Also, in series [3], the Vd was 1.2 L/kg. Also, the bioavailability in series [4] came out at 59%. Moreover, the concentration at 3.5 h in series [5] was > 1000 nM. This compound came in with a Cmax in series [6] of 3230 nM.
Regarding `COC(=O)[C@@H](c1ccccc1)N(Cc1cccc(OC)c1)C(=O)c1ccccc1`, the Drug metabolism result in series [7] is “Metabolite_Detected”.

For orientation: Tmax means the time from dosing to the highest level. The bioavailability is the share of a dose that reaches the circulation, judged against a reference dose that is usually intravenous. By Cmax is commonly meant the maximum level reached in the sampled fluid or tissue.
